Assay outcomes deposited in PubChem by Broad Institute.
ERp5 block: inhibitors of ERp5-driven insulin aggregation, primary screen, biochemical, turbidity, absorbance 650 nm, single point; AID 651711, 2012; 0.05% of 350,000 active; inhibition, % at 9.99 µM; Protein disulfide-isomerase A6 (Homo sapiens), Q15084; 90 min;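 active means mean replicate inhibition above about 25%, with every replicate also reaching it, limit read from the data, passing the limit was not always enough; inconclusive means only one of those two criteria met; inactive means neither criterion met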
Target sequence (Q15084 whole entry, looked up): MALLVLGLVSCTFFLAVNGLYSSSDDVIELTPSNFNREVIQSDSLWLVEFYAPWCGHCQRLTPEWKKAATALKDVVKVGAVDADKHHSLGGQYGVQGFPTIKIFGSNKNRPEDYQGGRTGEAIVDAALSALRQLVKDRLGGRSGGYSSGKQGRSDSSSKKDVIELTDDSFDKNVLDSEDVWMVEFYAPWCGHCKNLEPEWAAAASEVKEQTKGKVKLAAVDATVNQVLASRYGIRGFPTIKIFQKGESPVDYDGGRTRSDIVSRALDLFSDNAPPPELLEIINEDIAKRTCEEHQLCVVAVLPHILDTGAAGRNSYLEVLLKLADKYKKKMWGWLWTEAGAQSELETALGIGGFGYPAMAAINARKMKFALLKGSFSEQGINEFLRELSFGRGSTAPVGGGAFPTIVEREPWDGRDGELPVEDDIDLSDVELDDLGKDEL
Env fusion inh: inhibitors of HIV-1 Env-driven cell-cell fusion, primary screen, HeLa-JRFL effector, CEM21 target cells, luciferase | 1.1% of 360,000 active | inhibition, % at 12.3 µM | AID 651610, 2012;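 active means mean replicate inhibition score of at least 50 and every replicate individually at or above 50; inconclusive means only one of the two criteria met; inactive means mean below 50 and not all replicates reaching 50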;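 further: 0% = plate neutral controls and 100% = maraviroc near 300 nM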
FN deposition inh: inhibitors of fibronectin matrix deposition, primary screen, AH1F cells, Alexa488-fibronectin fluorescence, plate reader. AID 743247, 2014. AH1F fibroblasts, overnight. inhibition, % at 12.6 µM. 0.086% of 350,000 active;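 active means mean inhibition across replicates of 30% or more, regardless of how many single replicates reach that level; inconclusive means mean under 30% yet at least half of replicates reach 30%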;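 further: positive control wells lacked labelled fibronectin entirely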
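Material: AH1F fibroblast monolayer depositing Alexa488-labelled fibronectin into matrix / Amount: 10000 AH1F cells per well / Signal: fluorescence 485/525 nm / Medium: DMEM, 2% serum / Compound: single dose, pinned / Incubation: 1 h cell adhesion before compound, then overnight fibronectin incubation / Reagent: Alexa488-FN, 24 nM final / Read-out: inhibition of fibronectin deposition signal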
PDI turbidity: inhibitors of human PDI, primary screen, biochemical, turbidity, single point, plate reader. Protein disulfide-isomerase (Homo sapiens), P07237. PDI insulin aggregation turbidity, A650, 90 min. inhibition, % at 10 µM. 0.052% of 350,000 active. AID 588391, 2011;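 active means mean inhibition across replicates of 30% or more, whatever share of single replicates reach that level; inconclusive means mean inhibition below 30% while every single replicate reaches 30%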
GSIS activator: GLuc luminescence reporter in INS-1E cells, primary screen for activators of glucose-dependent secretion of insulin. INS-1E GLuc reporter insulin secretion, 2-3 h. activation, % at 16.6 µM. 0.61% of 370,000 active. AID 743287, 2014;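 active means lowest replicate activation of at least 40%, so every replicate reaches that level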;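 further: 0% = median of neutral control wells and 100% = median of IBMX positive control wells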
An asterisk follows results filed as active; ? = inconclusive; · = no result shown; [ ] = dose if it differs, or a comment. Shown are actives, neighbours in structure and some others; about 1.4% of the full set was active somewhere.

SMILES	ERp5 block	Env fusion inh	FN deposition inh	PDI turbidity	GSIS activator
Cc1ccc(C(O)c2ncc(-c3cccc4ccccc34)[nH]2)cc1F (stereo not given)	-2	-3	30*	7	-15
COc1ccc(-c2ccc3c(c2)[C@@H]2[C@@H](CCN2C(=O)C2CCOCC2)[C@H](CO)N3C)cc1	·	·	-16	·	10
CC(=O)N(C)C[C@@H]1Oc2ncc(-c3ccccc3F)cc2C(=O)N([C@H](C)CO)C[C@H]1C	-1	4[16.7 µM]	-8	·	16
C[C@@H]1CCCCO[C@H](CN(C)S(=O)(=O)c2ccccc2)[C@@H](C)CN([C@@H](C)CO)C(=O)c2cc(NS(=O)(=O)c3ccc(F)cc3)ccc2O1	14	·	0	·	-14
CCC(C)(C)n1nnnc1C(c1ccc(C)cc1)N(Cc1ccco1)Cc1cccs1 (stereo not given)	·	135*	-11	-4	·
CCOc1ccc(-c2nnn(CC(=O)Nc3ccccc3OC)n2)cc1OCC	·	5	8	2	68*
CCC(=O)N1[C@@H](CO)[C@H](c2ccc(-c3ccc(C#N)cc3)cc2)C12CN(C(C)=O)C2	5	·	·	·	4
COc1ccc(CCNC(=O)Cc2ccc3c(c2)OCO3)cc1OC	·	-57	-4	-4	102*
CS(=O)(=O)N(Cc1ccc(Cl)cc1)c1ccc(C(=O)Nc2cccnc2)cc1	·	60*	·	-4	·
Cc1sc(NC(=O)CCl)c(C(=O)c2ccccc2)c1C	·	8	-8	72*	·
COC(=O)c1cn(NC(=O)c2cc([N+](=O)[O-])ccc2F)c(=O)c2ccccc12	?	57*	-4	0	39
C[C@@H]1CCCCO[C@H](CN(C)C(=O)Nc2ccc(C(F)(F)F)cc2)[C@H](C)CN([C@@H](C)CO)C(=O)c2cc(NC(=O)Nc3ccccc3)ccc2O1	7	30[16.7 µM]	-2	·	7
CCOC(=O)[C@]12CCCC=C1N(Cc1cccc3ccccc13)C(=O)[C@H](CC(=O)NCc1ccc(OC)c(OC)c1)C2	-3	56*	-4	·	-11
Cc1ccc(S(=O)(=O)N2C[C@H](O)COC[C@H]3O[C@@H](CC(=O)N4CCc5ccccc5C4)CC[C@@H]32)cc1	-4	14[16.7 µM]	1	·	-3
Nc1nc(Cl)cc(N2CCC(c3cc(-c4ccc(Cl)cc4)n[nH]3)CC2)n1	4	·	·	-8	-35
COC(=O)c1c(NC(=O)CN2CCC3(O)CCCCC3C2c2cc(OC)ccc2OC)sc(C)c1C (stereo not given)	·	91*	-5	-2	-12
COc1ccc(N2CCN(c3ncnc4c3cnn4-c3ccc(C)cc3C)CC2)cc1	8	·	·	3	2
CO[C@@H]1CN(C)C(=O)c2ccc(NC(=O)C3CCCC3)cc2OC[C@@H](C)N(C)C[C@@H]1C	2	·	5	·	7
O=C(Nc1ccc(Br)c(C(F)(F)F)c1)c1ccc(C(F)(F)F)cc1	3	43	40*	0	-15
CCOc1ccc(CCNC(=O)CSC(=S)N2CCCC2)cc1OCC	-1	-6	5	10	41*
COc1ccc(/C=C2/CCc3ccccc3C2=O)cc1OC	·	58*	0	-6	11
COc1ccc(CCNC(=O)CN2C(=O)NC(Cc3c[nH]c4ccccc34)C2=O)cc1 (stereo not given)	-3	0	-2	-1	0
COc1ccccc1-c1ccc2n(c1=O)C[C@@H]1[C@@H](CO)[C@H](C(=O)NCc3ccccn3)[C@H]2N1C	-1	·	·	·	1
C[C@@H]1CN([C@H](C)CO)C(=O)c2cc(C#CC3CC3)cnc2O[C@@H]1CN(C)C(=O)Nc1ccc(F)cc1	0	·	·	·	-7
CCCOc1ccc(/C=C/C(=O)Nc2ccc([N+](=O)[O-])cc2)cc1	·	68*	3	-1	·
SMILES	ERp5 block	Env fusion inh	FN deposition inh	PDI turbidity	GSIS activator
C[C@H](CO)N1C[C@H](C)[C@H](CN(C)Cc2ccc(C(=O)O)cc2)Oc2c(NC(=O)C3CCCCC3)cccc2C1=O	3	·	·	·	4
COc1ccc(Cl)cc1NC(=O)C(C)NC(c1ccccc1)c1ccccc1 (stereo not given)	·	59*	7	1	-7
CCCCc1nc(N)c(C#N)c(-c2ccco2)c1CCC	0	·	·	-5	62*
COc1cccc(CN(C)C(=O)c2cc(-c3ccc(OC)c(OC)c3)nc3ccccc23)c1	0	-4	5	4	19
COc1ccc(Cn2c(=O)[nH]c3cc(C(=O)N4CCN(Cc5ccccc5)CC4)ccc3c2=O)cc1	·	24*	7	-8	·
COc1ccc(CSc2n[nH]c(C)n2)cc1[N+](=O)[O-]	·	-7	1	4	-4
C[C@H]1CCCCO[C@@H](CN(C)Cc2ccccc2)[C@@H](C)CN([C@@H](C)CO)C(=O)c2cc(N(C)C)ccc2O1	-7	28[16.7 µM]	·	·	-12
O=C(Nc1ccc(C(F)(F)F)cc1Cl)c1ccc(Cn2cc(Br)cn2)o1	-3	·	·	6	-13
CCCN1C[C@H](C)[C@H](OC)CN(C)C(=O)c2ccc(NC(=O)CC(F)(F)F)cc2OC[C@H]1C	11	·	·	·	17
COCC(=O)N1CC[C@@H]2[C@H](CO)Nc3ccc(C#Cc4cccc(F)c4)cc3[C@@H]21	-1	·	-17	·	17
COc1ccc2c3c([nH]c2c1)[C@H](CO)N(Cc1ccccc1F)CC31CCN(C(=O)C2CCOCC2)CC1	-3	-25[16.7 µM]	·	·	6
O=C(c1ccco1)N1N=C(C2CCCCC2)CC1(O)C(F)(F)F (stereo not given)	4	4	-6	1	52*
CC(C)OC(=O)c1nn2c(C(F)(F)F)cc(-c3ccc(Br)o3)nc2c1Br	·	23	-6	-7	157*
CCN(CC)CCn1c2c(c(SCC(=O)Nc3cc(OC)cc(OC)c3)nc1=O)CCC2	5	61*	-2	-4	29
Cc1ccc(S(=O)(=O)Nc2ccc3c(c2)C(=O)N([C@@H](C)CO)C[C@H](C)[C@@H](CN(C)Cc2ccc(C(F)(F)F)cc2)OCCCC[C@H](C)O3)cc1	0	9[16.7 µM]	0	·	-2
S=C(NN=C1CCCCC1=NNC(=S)N1CCOCC1)N1CCOCC1	7	67*	-12	·	8
O=C(C[C@@H]1C[C@H]2c3cc(NC(=O)Nc4ccc(F)cc4)ccc3O[C@H]2[C@H](CO)O1)NCC1CC1	·	95*[16.7 µM]	-2	·	-14
COc1ccc2c3c(n(C)c2c1)[C@@H](CO)NCC31CCN(CC2CCCCC2)CC1	·	·	5	·	5
Cc1ccc(S(=O)(=O)N(C)C)cc1NC(=O)C(C)N(C)CCOc1ccc(Cl)cc1 (stereo not given)	-1	69*	0	19	-18
Cc1cc(-n2c(SCC(=O)Nc3ccc(F)c(F)c3)nc3n[nH]c(C)c3c2=N)ccc1Cl	2	35	-5	-3	250*
COc1cc2c(cc1OC)CN(C(=O)CNS(=O)(=O)c1ccc(C)c(C)c1)CC2	1	-6	-10	-7	55*
C[C@@H]1CN([C@H](C)CO)C(=O)c2cc(NC(=O)Nc3ccc(C(F)(F)F)cc3)ccc2O[C@H]1CN(C)C	1	·	-4	·	4
CNC[C@H](CC1CCCCC1)NC[C@H](Cc1ccccc1)NCCC12CC3CC(CC(C3)C1)C2	1	93*	60*	-4	649*
CCCCCCCCCn1c2c(c(=N)c3c1CCC3)CCCC2	·	·	·	-3	·
NC(=O)C1CCN(c2nc(-c3ccccc3)nc3ccccc23)CC1	·	-12	·	-1	58*
